Measurements as given in ChEMBL document CHEMBL1136747, “Influence of the 5-HT6 receptor on acetylcholine release in the cortex: pharmacological characterization of 4-(2-bromo-6-pyrrolidin-1-ylpyridine-4-sulfonyl)phenylamine, a potent and selective 5-HT6 receptor antagonist” (J Med Chem, 2003).

Columns and labels:
[1] = Dissociation constant was determined
[2] = biological target: T1, 5-hydroxytryptamine receptor 6 (Homo sapiens, UniProt P50406); assay: Antagonism assessed in a functional cAMP binding assay using 5-CT to stimulate human 5-hydroxytryptamine 6 receptor expressed in HEK 293 cells; type: cell-based, HEK293; conditions: read-out: pA2 (converted)
T1 sequence (P50406 whole entry): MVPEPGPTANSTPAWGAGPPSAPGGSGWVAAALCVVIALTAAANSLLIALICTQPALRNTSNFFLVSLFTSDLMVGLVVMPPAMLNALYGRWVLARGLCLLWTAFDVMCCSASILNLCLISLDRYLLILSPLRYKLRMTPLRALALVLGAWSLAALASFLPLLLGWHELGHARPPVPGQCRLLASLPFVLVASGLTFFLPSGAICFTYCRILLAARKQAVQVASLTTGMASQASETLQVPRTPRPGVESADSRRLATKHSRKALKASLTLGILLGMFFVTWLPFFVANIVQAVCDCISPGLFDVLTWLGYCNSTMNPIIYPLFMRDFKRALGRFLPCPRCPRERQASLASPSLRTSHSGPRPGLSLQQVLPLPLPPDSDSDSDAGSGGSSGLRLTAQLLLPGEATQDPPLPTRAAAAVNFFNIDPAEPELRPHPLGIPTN
Outline: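 Human 5-HT6 receptor stably expressed in HEK-293 cells; adenylate cyclase (cAMP) activity stimulated with 5-CT. 5-CT concentration–response curves were run with increasing antagonist concentrations, and the shift was analysed by Schild analysis, n = 3.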

[3] = In vivo plasma clearance after intravenous administration in rat; type: ADME, organism-based; conditions: read-out: Clp
Outline: (§1)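 Rats were dosed at 10 mg/kg in PEG/PG/WIP 40/40/20, either by oral gavage or intravenously with the same dose and formulation. Plasma concentrations were followed over 8 h. PK parameters were derived as plasma clearance, apparent terminal half-life, bioavailability and steady-state volume of distribution, reported as average ± SEM.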

[4] = biological target: 5-hydroxytryptamine receptor 7 (Homo sapiens, UniProt P34969); assay: Binding constant towards serotonin receptor subtype 5-hydroxytryptamine 7 receptor expressed in CHO cells using [3H]LSD as radioligand; type: cell-based
Chain of 5-hydroxytryptamine receptor 7 (P34969 whole entry): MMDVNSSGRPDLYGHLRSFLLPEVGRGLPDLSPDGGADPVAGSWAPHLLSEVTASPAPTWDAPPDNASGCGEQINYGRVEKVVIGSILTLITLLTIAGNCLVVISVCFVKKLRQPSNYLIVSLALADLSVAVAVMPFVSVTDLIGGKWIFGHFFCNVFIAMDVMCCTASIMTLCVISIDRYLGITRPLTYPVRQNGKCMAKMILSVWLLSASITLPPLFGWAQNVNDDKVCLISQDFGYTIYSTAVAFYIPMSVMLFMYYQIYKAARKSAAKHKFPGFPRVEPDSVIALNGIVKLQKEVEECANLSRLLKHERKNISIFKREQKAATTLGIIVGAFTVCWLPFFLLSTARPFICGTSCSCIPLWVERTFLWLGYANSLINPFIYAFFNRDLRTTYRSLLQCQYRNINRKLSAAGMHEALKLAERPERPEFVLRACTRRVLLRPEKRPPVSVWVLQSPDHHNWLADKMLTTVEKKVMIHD

[5] = biological target: 5-hydroxytryptamine receptor 1D (Homo sapiens, UniProt P28221); assay: Binding constant towards serotonin receptor subtype 5-hydroxytryptamine 1D receptor expressed in HEK 293 cells using [3H]LSD as radioligand; type: cell-based, HEK293
Chain of 5-hydroxytryptamine receptor 1D (P28221 whole entry): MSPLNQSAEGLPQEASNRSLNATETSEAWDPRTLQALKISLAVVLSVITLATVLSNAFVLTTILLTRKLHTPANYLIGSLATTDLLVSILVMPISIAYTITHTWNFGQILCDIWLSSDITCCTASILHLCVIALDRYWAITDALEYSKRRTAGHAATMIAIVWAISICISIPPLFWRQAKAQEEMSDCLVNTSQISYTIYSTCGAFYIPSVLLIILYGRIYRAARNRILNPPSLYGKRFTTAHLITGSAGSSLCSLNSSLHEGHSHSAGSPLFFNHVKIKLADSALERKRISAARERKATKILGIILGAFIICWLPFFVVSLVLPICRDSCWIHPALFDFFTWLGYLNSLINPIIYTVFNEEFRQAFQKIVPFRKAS

[6] = biological target: T1, 5-hydroxytryptamine receptor 6; assay: Binding constant towards serotonin receptor subtype 5-hydroxytryptamine 6 receptor expressed in HeLa cells using [3H]LSD as radioligand; type: cell-based
Outline: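 Radioligand binding to human recombinant 5-HT6 receptor expressed in HeLa cells with [3H]-LSD. Values are the mean ± SEM of three independent determinations, each run in triplicate.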

[7] = Bioavailability after oral administration in rat expressed as percentage; type: ADME, organism-based; conditions: in vivo
Outline: as §1

Rattus norvegicus = assay: Ratio of brain/plasma concentration after oral administration in rat expressed as percentage; type: ADME, organism-based
Outline: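 Rats dosed at 10 mg/kg by oral gavage in PEG/PG/WIP 40/40/20. Brain and plasma concentrations were measured, and the brain/plasma ratio is given as a percentage (average ± SEM).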

[8] = Half-life period after oral administration in rat; type: ADME, organism-based; conditions: in vivo
Outline: as §1

[9] = Volume of distribution at steady state after intravenous administration in rat; type: ADME, organism-based; conditions: in vivo, read-out: Vss
Outline: as §1

[10] = biological target: T2, 5-hydroxytryptamine receptor 2C (Homo sapiens, UniProt P28335); assay: Binding constant towards serotonin receptor subtype 5-hydroxytryptamine 2C receptor expressed in 3T3 cells using [3H]5-HT as radioligand; type: cell-based, NIH3T3
T2 sequence (P28335 whole entry): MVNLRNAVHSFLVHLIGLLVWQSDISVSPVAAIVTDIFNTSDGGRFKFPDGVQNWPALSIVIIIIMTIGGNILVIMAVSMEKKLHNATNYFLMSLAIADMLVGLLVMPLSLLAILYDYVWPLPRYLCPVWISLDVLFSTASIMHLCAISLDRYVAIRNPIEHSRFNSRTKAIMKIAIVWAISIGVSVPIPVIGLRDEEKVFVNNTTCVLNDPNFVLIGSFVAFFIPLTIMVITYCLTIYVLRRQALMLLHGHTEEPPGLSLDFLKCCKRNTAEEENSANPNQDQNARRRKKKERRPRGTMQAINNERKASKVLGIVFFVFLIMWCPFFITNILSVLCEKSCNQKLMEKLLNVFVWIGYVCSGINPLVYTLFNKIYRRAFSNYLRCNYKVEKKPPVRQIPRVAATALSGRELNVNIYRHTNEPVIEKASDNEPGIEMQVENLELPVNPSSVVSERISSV

[11] = biological target: 5-hydroxytryptamine receptor 2A (Homo sapiens, UniProt P28223); assay: Binding constant towards serotonin receptor subtype 5-hydroxytryptamine 2A receptor expressed in 3T3 cells using [3H]-DOB as radioligand
Chain of 5-hydroxytryptamine receptor 2A (P28223 whole entry): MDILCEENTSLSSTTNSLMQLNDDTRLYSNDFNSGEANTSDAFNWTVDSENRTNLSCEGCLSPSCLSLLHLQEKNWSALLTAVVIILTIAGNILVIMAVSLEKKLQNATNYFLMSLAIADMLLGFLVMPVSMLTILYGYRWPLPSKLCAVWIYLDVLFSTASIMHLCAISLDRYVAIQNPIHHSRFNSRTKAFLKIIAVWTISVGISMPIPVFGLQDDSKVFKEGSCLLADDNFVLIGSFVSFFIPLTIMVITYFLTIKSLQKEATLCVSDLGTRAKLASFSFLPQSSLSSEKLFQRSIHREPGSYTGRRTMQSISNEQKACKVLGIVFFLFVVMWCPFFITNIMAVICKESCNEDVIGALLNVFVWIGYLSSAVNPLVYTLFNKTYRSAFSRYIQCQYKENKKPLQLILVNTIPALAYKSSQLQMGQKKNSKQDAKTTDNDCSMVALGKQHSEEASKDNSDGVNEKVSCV

[12] = Half-life period after intravenous administration in rat; type: ADME, organism-based; conditions: in vivo
Outline: as §1

[13] = Partition coefficient (logD7.4); type: physicochemical; conditions: octanol/water, pH 7.4

| Ki [4] | Ki [5] | Ki [6] | Ki [10] | Ki [11] | SMILES | other results |
| --- | --- | --- | --- | --- | --- | --- |
| > 100000 nM | > 100000 nM | 1 nM | > 10000 nM | 1450 nM | Nc1ccc(S(=O)(=O)c2cc(Br)nc(N3CCCC3)c2)cc1 | pKa [1]: < 2; Kb [2]: 3.16 nM; clearance [3]: 20 mL/min/kg; bioavailability [7]: 46%; Ratio (Rattus norvegicus): 24%; half-life [8]: 3 h; Vd [9]: 1.4 L/kg; half-life [12]: 3.7 h; logD [13]: 3.3 |
| > 10000 nM | > 10000 nM | 2.29 nM | > 10000 nM | – | CNc1cc(S(=O)(=O)c2ccc(N)cc2)cc(Br)n1 | – |
| – | – | 42.7 nM | – | – | CNc1cc(S(=O)(=O)Nc2ccc(N)cc2)cc(Br)n1 | – |
| > 10000 nM | 1120 nM | 0.115 nM | 20.4 nM | – | Nc1ccc(S(=O)(=O)c2cc(Br)nc(N3CCNCC3)c2)cc1 | – |
| – | – | 53.7 nM | – | – | Nc1ccc(S(=O)(=O)c2cc(Br)nc(Br)c2)cc1 | – |
| > 10000 nM | > 10000 nM | 55 nM | > 10000 nM | > 10000 nM | CNc1cc(NS(=O)(=O)c2ccc(N)cc2)nc(NC)n1 | – |
